Experiments:
[1] = test system: Human immunodeficiency virus 1; test: Antiviral activity against HIV1 3B infected in human MT4 cells assessed as inhibition of virus replication after 5 days by MTT assay; conditions: Human immunodeficiency virus 1, 3B, MT4, 120 h
[2] = Therapeutic index, ratio of CC50 for human MT4 cells to EC50 for HIV1 3B; assay type: cell-based
Method in brief: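 Selectivity index calculated as CC50 divided by EC50. Both come from parallel 5-day MTT viability assays in MT-4 cells, mock-infected or infected with HIV-1 IIIB at MOI 0.01.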

[3] = test system: Human immunodeficiency virus 1; test: Antiviral activity against HIV1 3B infected in human MT4 cells assessed as inhibition of virus replication after 4 days by MTT assay; assay type: functional, organism-based; conditions: Human immunodeficiency virus 1, 3B, MT4, 96 h

Compound | EC50 [1] [nM] | further results
c1ccc(CNCc2ccc(CN3CCCNCCNCCCNCC3)cc2)nc1 | 9 | selectivity ratio [2]: > 12000
c1ccc(CNCc2ccc(CN3CCCNCCNCCCNCC3)cc2)cc1 | 491 | –
CN(Cc1ccc(CN2CCCNCCNCCCNCC2)cc1)Cc1ccccn1 | 416 | –
c1ccc(CNCc2ccc(CC3CCNCCc4cccc(n4)CCNCC3)cc2)nc1 | 217 | –
c1ccc(CCNCc2ccc(CN3CCCNCCNCCCNCC3)cc2)nc1 | 49100 | –
Nc1ccc(CNCc2ccc(CN3CCCNCCNCCCNCC3)cc2)cc1 | 717 | –
c1ccc(CNCc2ccc(CN3CCNCCc4cccc(n4)CCNCC3)cc2)nc1 | 1 | –
c1ccc(CNCc2ccc(CN3CCNCCCCCCCNCC3)cc2)nc1 | 43 | –
Nc1ccccc1CNCc1ccc(CN2CCCNCCNCCCNCC2)cc1 | 1820 | –
c1ccc(CNCc2ccc(CN3CCNCCNCCc4cccc(c4)CC3)cc2)nc1 | 14100 | –
c1cc(CNCc2ccc(CN3CCCNCCNCCCNCC3)cc2)ccn1 | 9980 | –
c1ccc(CNCc2ccc(CC3CCNCCCCCCCNCC3)cc2)nc1 | 2180 | –
Cc1cnc(CNCc2ccc(CN3CCCNCCNCCCNCC3)cc2)cn1 | 1900 | –
c1ccc(CNCc2ccc(CN3CCNCCCSCCCNCC3)cc2)nc1 | 13 | –
[O-][S+]1CCCNCCN(Cc2ccc(CNCc3ccccn3)cc2)CCNCCC1 | 485 | –
FC1CCCNCCN(Cc2ccc(CNCc3ccccn3)cc2)CCNCCC1 | 1240 | –
c1ccc(CNCc2ccc(CN3CCNCCNCCc4cccc(n4)CC3)cc2)nc1 | 63 | –
c1ccc(CNCc2ccc(CN3CCNCCc4cccc(c4)CCNCC3)cc2)nc1 | 40 | –
c1ccc(CNCc2ccc(CN3CCNCCc4cncc(c4)CCNCC3)cc2)nc1 | 104 | –
c1ccc(CNCc2ccc(CC3CCNCCCOCCCNCC3)cc2)nc1 | 426 | –
O=C1CN(Cc2ccc(CNCc3ccccn3)cc2)CCc2cccc(n2)CCCCCN1 | 126000 | –
c1ccc(CNCc2ccc(CN3CCCCCCCNCCNCC3)cc2)nc1 | 11100 | –
FC1(F)CCCNCCN(Cc2ccc(CNCc3ccccn3)cc2)CCNCCC1 | 920 | –
c1cncc(CNCc2ccc(CN3CCCNCCNCCCNCC3)cc2)c1 | 8470 | –
O=S1(=O)CCCNCCN(Cc2ccc(CNCc3ccccn3)cc2)CCNCCC1 | 11900 | –
c1ccc(CNCc2ccc(CN3CCNCCCCCCc4cccc(n4)C3)cc2)nc1 | – | EC50 [3]: 4.56 µM
c1ccc(CNCc2ccc(CN3CCNCCCCCc4cccc(n4)CC3)cc2)nc1 | 1240 | –
c1ccc(CNCc2ccc(CN3CCNCCCOCCCNCC3)cc2)nc1 | 4 | –
c1cc(CN2CCCNCCNCCCNCC2)ccc1CN1CCCNCCNCCCNCC1 [PLERIXAFOR] | 4 | –

Source: ChEMBL document CHEMBL1156810, “Synthesis and structure-activity relationships of azamacrocyclic C-X-C chemokine receptor 4 antagonists: analogues containing a single azamacrocyclic ring are potent inhibitors of T-cell tropic (X4) HIV-1 replication” (J Med Chem, 2010)
